An excerpt weighted towards active compounds, which were near 1.3% of everything screened.
ERp5 block: inhibitors of ERp5-driven insulin aggregation, primary screen, biochemical, turbidity, absorbance 650 nm, single point. Protein disulfide-isomerase A6 (Homo sapiens), Q15084. 90 min. inhibition, % at 9.99 µM. hit rate 0.05% among 350,000. AID 651711, 2012;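 active means mean replicate inhibition above about 25%, with every replicate also reaching it, limit read from the data, passing the limit was not always enough; inconclusive means only one of those two criteria met; inactive means neither criterion met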
Target sequence (Q15084 whole entry, looked up): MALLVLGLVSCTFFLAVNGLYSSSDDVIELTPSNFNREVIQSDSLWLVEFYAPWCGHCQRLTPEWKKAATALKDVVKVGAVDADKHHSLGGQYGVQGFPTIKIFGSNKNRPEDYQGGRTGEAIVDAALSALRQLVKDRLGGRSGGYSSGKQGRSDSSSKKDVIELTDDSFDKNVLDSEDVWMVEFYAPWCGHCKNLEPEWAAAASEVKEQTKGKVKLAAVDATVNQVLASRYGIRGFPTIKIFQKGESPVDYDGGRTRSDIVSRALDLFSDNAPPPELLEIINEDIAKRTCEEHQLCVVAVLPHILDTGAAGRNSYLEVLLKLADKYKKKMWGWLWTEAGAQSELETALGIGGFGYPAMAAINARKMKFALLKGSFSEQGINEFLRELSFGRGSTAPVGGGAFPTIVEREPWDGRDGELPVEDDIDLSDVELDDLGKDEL
FN deposition inh: inhibitors of fibronectin matrix deposition, primary screen, AH1F cells, Alexa488-fibronectin fluorescence, plate reader; AH1F fibroblasts, overnight; inhibition, % at 12.6 µM; hit rate 0.086% among 350,000; AID 743247, 2014;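 active means mean inhibition across replicates of 30% or more, regardless of how many single replicates reach that level; inconclusive means mean under 30% yet at least half of replicates reach 30%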;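 further: positive control wells lacked labelled fibronectin entirely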
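Material – AH1F fibroblast monolayer, labelled fibronectin deposition · Reagent – labelled fibronectin 24 nM · Timing – 1 h adhesion, overnight exposure · Measured by – fluorescence at 485 nm excitation, 525 nm emission · Read-out – inhibition of fibronectin deposition signal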
MLL AF4-AF9 inh: inhibitors of AF4 peptide binding to AF9, primary screen, biochemical, AlphaScreen, biotin-AF4 peptide, FLAG-AF9, single point; AID 651704, 2012; Protein AF-9 (Homo sapiens), P42568; hit rate 0.47% among 350,000; inhibition, % at 10 µM;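 active means every replicate reaching a set inhibition limit, whatever the replicate mean, cut at about 25% in these data; inconclusive means mean inhibition reaches that limit but some replicates miss it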;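 further: 0% = plate neutral control median and 100% = total signal loss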
SIRT5 inh: SIRT5 desuccinylase inhibitors, primary screen, biochemical, fluorescence imaging, single point, set 5; NAD-dependent protein deacylase sirtuin-5, mitochondrial (Homo sapiens), Q9NXA8; Purified SirT5, succinyl-peptide AMC, trypsin-coupled fluorescence; inhibition, % at 15 µM; hit rate 1.1% among 330,000; in the data active means inhibition above about 15%; inconclusive means no clear call, values can overlap the other calls
PDI turbidity: inhibitors of human PDI, primary screen, biochemical, turbidity, single point, plate reader; inhibition, % at 10 µM; hit rate 0.052% among 350,000; PDI insulin aggregation turbidity, A650, 90 min; AID 588391, 2011; Protein disulfide-isomerase (Homo sapiens), P07237;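 active means mean inhibition across replicates of 30% or more, whatever share of single replicates reach that level; inconclusive means mean inhibition below 30% while every single replicate reaches 30%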
The depositor's hits bear a star; ? = inconclusive; / = no result given.

SMILES	ERp5 block	FN deposition inh	MLL AF4-AF9 inh	SIRT5 inh	PDI turbidity
CCOC(=O)Cc1csc(NC(=O)Nc2cccs2)n1	0	3	5	-1	-6
Cn1cnc([N+](=O)[O-])c1Nc1ccc(O)cc1	/	/	/	/	-2
CCNC(=O)C1(C)CCCN1Cc1ccccc1Cl (stereo unspecified)	-1	2	0	-3	-8
Cc1ccc(C)c(NS(=O)(=O)c2c(C)nn(C)c2C)c1	/	1	/	/	37*
O=C(O)c1ccc(NC2=C(Cl)C(=O)c3ccccc3C2=O)cc1	3	1	5	3	1
CC1CN(S(=O)(=O)c2cccc3nsnc23)CC(C)O1 (stereo unspecified)	/	15	/	/	1
COc1ccc(CN(C)C[C@H]2Oc3ccc(NC(=O)C4CCCCC4)cc3CC(=O)N([C@@H](C)CO)C[C@@H]2C)cc1	0	/	-1	17*	/
CCN(c1ccccc1)S(=O)(=O)c1ccc(OC)c(NC(=O)c2cc(Cl)ccn2)c1	-12	6	-19	-1	-6
Cc1noc(C)c1C(=O)Nc1nc(-c2cccs2)cs1	-2	0	0	-1	3
O=C(NCc1ccco1)c1ccc(NS(=O)(=O)c2cccc(F)c2)cc1	2	/	2	0	-4
C[C@H](CO)N1C[C@H](C)[C@H](CN(C)S(=O)(=O)c2ccc(C#N)cc2)Oc2ncc(C#Cc3ccc(C(F)(F)F)cc3)cc2C1=O	6	0	-2	27*	/
N#Cc1c([N+](=O)[O-])cc([N+](=O)[O-])cc1S(=O)(=O)Cc1ccccc1	-2	45*	0	-2	8
CO[C@H]1CN(C)C(=O)c2ccc(NC(=O)Nc3ccccc3)cc2OC[C@H](C)N(C(C)=O)C[C@H]1C	-2	2	2	1	/
N#Cc1c(Cl)nsc1NN	-1	/	51*	-3	4
CC#CC[N+](C)(C)CCCCCCCC	2	-2	-2	25*	5
NCC[C@@H]1CC[C@@H](NC(=O)CCN2CCCCC2)[C@H](CO)O1	-7	-2	19	-2	/
O=C(O)CSc1ncnc2c1sc1nc(-c3ccccc3)c3c(c12)CCC3	-3	12	-7	18*	1
CCCC(=O)NC(c1cccc([N+](=O)[O-])c1)c1ccc2cccnc2c1O (stereo unspecified)	5	17	34*	-8	4
COC(=O)Nc1ccc(S(=O)(=O)NNC(=O)c2c(O)c3ccccc3[nH]c2=O)cc1	-3	1	1	-2	-3
COc1ccc(-c2cc(C(=O)Nc3cc(OC)c(OC)c(OC)c3)no2)cc1OC	0	/	1	-5	-2
COc1ccc(NC(=O)N(C)C[C@H]2Oc3cc(C#CCC(C)C)ccc3S(=O)(=O)N([C@@H](C)CO)C[C@@H]2C)cc1	9	/	4	33*	/
CC(C)CC#Cc1ccc2c(c1)O[C@@H](CN(C)S(=O)(=O)c1cccc(F)c1)[C@@H](C)CN([C@H](C)CO)S2(=O)=O	2	/	-2	20*	/
C=CCN1C=C2C(=O)C(C)(OC(=O)CCC(=O)OC)C(=O)C(Br)=C2C=C1c1ccc(OC)cc1 (stereo unspecified)	/	/	/	/	-2
C[C@H](CO)N1C[C@H](C)[C@@H](CN(C)C(=O)C2CCOCC2)Oc2ncc(-c3ccccc3)cc2C1=O	-3	/	-1	21*	/
Cc1ccc(CNC(=O)N[C@@H](Cc2ccccc2)C(=O)O)cc1	-2	2	-2	17*	6
Cc1noc(C)c1CSc1nc2sc3c(c2c(=O)n1C)CCCC3	/	/	/	/	-10
CC(=O)Nc1ccc(NC(=S)NC(=O)C2CCCC2)cc1	9	/	0	0	4
